What was measured:
[1] = tested on: Hepatitis B virus; assay: (§1) Antiviral activity against lamivudine-resistant Hepatitis B virus harboring L180M/M204V mutant infected in human HepG2.2.15 cells assessed as inhibition of extracellular HBV DNA replication at 20 uM supplemented with fresh medium containing compound every 3 days for 9 days measured post-last dose by FQ-PCR analysis relative to control; assay type: functional
How it was run: (§2)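 Lamivudine-resistant cell line transfected with the L180M/M204V mutant, exposed to 10, 20 or 40 µM for 3, 6 or 9 days. Intracellular and extracellular HBV DNA levels measured.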

[2] = tested on: Hepatitis B virus; assay: Antiviral activity against Hepatitis B virus infected in human HepG2.2.15 cells assessed as inhibition of extracellular HBV DNA replication at 20 uM measured on day 3 by FQ-PCR analysis relative to control; assay type: functional; conditions: HepG2.2.15, 72 h
How it was run: (§3)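 HepG2.2.15 cultures were treated at 10, 20 or 40 µM for 3, 6 and 9 days. Both intracellular and extracellular HBV DNA levels were then determined and compared with untreated cells.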

[3] = tested on: Hepatitis B virus; assay: Antiviral activity against Hepatitis B virus infected in human HepG2.2.15 cells assessed as inhibition of HBeAg secretion at 20 uM supplemented with fresh medium containing compound every 3 days for 6 days and measured on day 9 by ELISA relative to control; assay type: functional
How it was run: (§4)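 HepG2.2.15 cells were exposed to compound for up to 9 days. The initial screen used 20 µM for 9 days, with lamivudine (20 µM) as positive control. Follow-up used 10, 20 or 40 µM sampled at days 3, 6 and 9. HBsAg and HBeAg were quantified in culture supernatant by ELISA and compared with a no-drug control. Results are mean ± SD of three experiments.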

[4] = tested on: Hepatitis B virus; assay: as §1, with “6” for “9”; assay type: functional; how it was run: as §2
[5] = tested on: Hepatitis B virus; assay: Antiviral activity against Hepatitis B virus infected in human HepG2.2.15 cells assessed as inhibition of extracellular HBV DNA replication at 20 uM supplemented with fresh medium containing compound every 3 days for 9 days measured post-last dose by FQ-PCR analysis relative to control; assay type: functional; how it was run: as §3
[6] = tested on: Hepatitis B virus; assay: as §1, with “intracellular” for “extracellular”; assay type: functional; how it was run: as §2
[7] = tested on: Hepatitis B virus; assay: Antiviral activity against lamivudine-resistant Hepatitis B virus harboring L180M/M204V mutant infected in human HepG2.2.15 cells assessed as inhibition of extracellular HBV DNA replication at 20 uM measured on day 3 by FQ-PCR analysis relative to control; assay type: functional; conditions: HepG2.2.15, 72 h; how it was run: as §2
[8] = tested on: Hepatitis B virus; assay: Antiviral activity against Hepatitis B virus infected in human HepG2.2.15 cells assessed as inhibition of HBsAg secretion at 20 uM supplemented with fresh medium containing compound every 3 days for 6 days and measured on day 9 by ELISA relative to control; assay type: functional; how it was run: as §4
[9] = tested on: Hepatitis B virus; assay: Antiviral activity against Hepatitis B virus infected in human HepG2.2.15 cells assessed as inhibition of intracellular HBV DNA replication at 20 uM measured on day 3 by FQ-PCR analysis relative to control; assay type: functional; conditions: HepG2.2.15, 72 h; how it was run: as §3
[10] = tested on: Hepatitis B virus; assay: as §1, with “intracellular” for “extracellular”, “6” for “9”; assay type: functional; how it was run: as §2
[11] = tested on: Hepatitis B virus; assay: Antiviral activity against Hepatitis B virus infected in human HepG2.2.15 cells assessed as inhibition of intracellular HBV DNA replication at 20 uM supplemented with fresh medium containing compound every 3 days for 9 days measured post-last dose by FQ-PCR analysis relative to control; assay type: functional; how it was run: as §3
[12] = tested on: Hepatitis B virus; assay: Antiviral activity against Hepatitis B virus infected in human HepG2.2.15 cells assessed as inhibition of extracellular HBV DNA replication at 20 uM supplemented with fresh medium containing compound every 3 days for 6 days measured post-last dose by FQ-PCR analysis relative to control; assay type: functional; how it was run: as §3
[13] = tested on: Hepatitis B virus; assay: Antiviral activity against lamivudine-resistant Hepatitis B virus harboring L180M/M204V mutant infected in human HepG2.2.15 cells assessed as inhibition of intracellular HBV DNA replication at 20 uM measured on day 3 by FQ-PCR analysis relative to control; assay type: functional; conditions: HepG2.2.15, 72 h; how it was run: as §2
[14] = tested on: Hepatitis B virus; assay: Antiviral activity against Hepatitis B virus infected in human HepG2.2.15 cells assessed as inhibition of intracellular HBV DNA replication at 20 uM supplemented with fresh medium containing compound every 3 days for 6 days measured post-last dose by FQ-PCR analysis relative to control; assay type: functional; how it was run: as §3
[15] = Cytotoxicity against human HepG2 cells supplemented with fresh medium containing compound every 3 days for 9 days measured post-last dose by MTT assay; assay type: cell-based
How it was run: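 HepG2 cells were exposed to compound for 3 or 9 days and viability was read by MTT assay. CC50 is the concentration causing 50% cytotoxicity. Results are mean ± SD of three experiments.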

**Q.** Which results are given for `Nc1ccn([C@@H]2CS[C@H](CO)O2)c(=O)n1` [LAMIVUDINE]?
**A.** inhibition (INH) [1]: 19.3%; inhibition at 20 µM [2]: 32.7%; inhibition (INH) [3]: 39.6%; inhibition (INH) [4]: 8.4%; inhibition (INH) [5]: 78.6%; inhibition (INH) [6]: 11.2%; inhibition at 20 µM [7]: 4.1%; inhibition (INH) [8]: 42.4%; inhibition at 20 µM [9]: 47.4%; inhibition (INH) [10]: 7.9%; inhibition (INH) [11]: 77.9%; inhibition (INH) [12]: 54.1%; inhibition at 20 µM [13]: 6.3%; inhibition (INH) [14]: 69.7%

**Q.** With `C[C@@]1(F)[C@H](O)[C@@H](CO)O[C@H]1n1nnc2c(NCc3ccccc3)ncnc21` as the molecule, how does the “inhibition (INH)” value [3] read?
**A.** 11.9%

**Q.** What about the “inhibition (INH)” value [8] of the same molecule?
**A.** 8.5%

**Q.** What about the CC50 at 216 h [15] of the same molecule?
**A.** > 600 µM

From ChEMBL document CHEMBL4340532, “Design, synthesis, and biological evaluation of novel 2'-deoxy-2'-fluoro-2'-C-methyl 8-azanebularine derivatives as potent anti-HBV agents” (Bioorg Med Chem Lett, 2019)
